UPR CHOP act – apoptotic UPR (CHOP) activation. activation, % at 10 µM. CHO-CHOP luciferase reporter, luminescence; percent of tunicamycin response over DMSO baseline. hit rate 0.34% among 330,000;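 active means at 10 µM dose, activation of 40% or more, normalized to positive control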
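Assay system: CHO cells with stable CHOP pathway luciferase reporter; Buffer or medium: F12 plus 10% serum; Times: 16-18 h cell attachment, then 6 h compound exposure, 37 °C; Signal: luciferase luminescence; Read-out basis: percent activation relative to tunicamycin control; Control set: tunicamycin high control, DMSO low control.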
XBP1 UPR activ – adaptive UPR (XBP1) activation; CHO-XBP1 luciferase reporter, IRE1-XBP1 UPR activation, luminescence; percent of tunicamycin response, DMSO as zero; activation, % at 20 µM; hit rate 0.33% among 330,000;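 active means versus positive control, 20 µM dose yields 30% or more activation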
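Assay system: CHO-XBP1 luciferase reporter cells; Schedule: 6 h treatment, 37 °C; Detection: glow luminescence from Steady-Glo reagent; Benchmarks: high control tunicamycin 10 µg/mL final, low control DMSO vehicle only.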
CHOP inh – inhibitors of CHOP induction in ER stress response. CHO-K1 CHOP-promoter luciferase, tunicamycin-induced, 15-18 h. inhibition, % at 10 µM. hit rate 3.8% among 220,000. AID 2732;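 active means compounds that reduced the stress-induced luciferase reporter signal by more than about 70% of percent inhibition, limit read from the data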
B2AR ag – human beta-2 adrenergic receptor agonism by FAP. P07550. Am2.2-beta2AR cells, FAP receptor internalization, flow cytometry. response, % (concentration not given with the values). hit rate 0.43% among 340,000;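 active means response above a set limit, near 3 SD of response in nonfluorescent compounds, cut at about 42% in these data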
Target sequence (P07550 whole entry, looked up): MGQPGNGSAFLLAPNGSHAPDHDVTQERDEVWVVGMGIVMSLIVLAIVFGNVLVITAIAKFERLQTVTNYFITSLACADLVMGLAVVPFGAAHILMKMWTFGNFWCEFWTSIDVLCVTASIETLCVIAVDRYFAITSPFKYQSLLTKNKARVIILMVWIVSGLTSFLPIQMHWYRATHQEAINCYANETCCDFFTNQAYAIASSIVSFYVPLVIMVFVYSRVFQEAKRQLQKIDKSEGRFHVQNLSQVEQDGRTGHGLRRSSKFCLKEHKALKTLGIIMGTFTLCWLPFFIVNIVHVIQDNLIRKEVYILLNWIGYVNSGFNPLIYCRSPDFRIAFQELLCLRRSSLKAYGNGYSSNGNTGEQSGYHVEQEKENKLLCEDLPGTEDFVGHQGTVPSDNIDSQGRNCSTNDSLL
VLA-4 inh – inhibition in a human VLA-4 binding assay. VLA-4 expressing cells, ligand binding flow cytometry. inhibition, % (about 7 µM as worked out from the volumes in the protocol). hit rate 0.2% among 330,000. AID 2557; in the data active means inhibition above about 50%
VLA-4 mod pick – human VLA-4 allosteric modulation in cherry picked compounds; shares compounds with VLA-4 inh; U937 cells, HUTS-21 LIBS mAb binding, flow cytometry; LDV ligand present at threefold Kd; inhibition, % at 6.7 µM; hit rate 2% among 1,300; AID 2813; in the data active means inhibition above about 40%
Hits are given with their value; - = inactive; . = no result shown; ! = a repeat was not active. This is one part of a sample in which hits are shown more often than they occur.

SMILES	UPR CHOP act	XBP1 UPR activ	CHOP inh	B2AR ag	VLA-4 inh	VLA-4 mod pick
CCC(=O)c1cn(CC(=O)Nc2ccc(C)cc2)c2ccccc12	-	-	.	-	-	-
NS(=O)(=O)c1cccc(NC(=O)CCN2C(=O)C3CCCCC3C2=O)c1 (stereo unspecified)	-	-	.	-	53.2	-
CCC1C(=O)N=C(SCC(=O)Nc2nc3ccccc3s2)NC1=O (stereo unspecified)	-	-	-	-	-	.
O=C(/C=C/c1ccccc1)CC(=O)c1ccccc1O	-	-	-	-	-	.
Cc1nnc(SCCn2c(N3CCC(Cc4ccccc4)CC3)nc3c2c(=O)[nH]c(=O)n3C)s1	-	-	-	.	-	.
O=c1[nH]nc(Cc2ccc(Cl)cc2)c2ccccc12	-	-	-	-	-	.
COc1ccc(-c2noc(CN3CCC(Cc4ccccc4)CC3)n2)cc1	-	-	-	-	-	.
O=C(Nc1cccc(C(F)(F)F)c1)Nn1cnnc1	-	-	.	-	-	.
NS(=O)(=O)c1cc(C(=O)OCC(=O)Nc2ccc(Cl)cc2[N+](=O)[O-])ccc1Cl	-	-	-	-	52.2	-
Cc1cc(NC(=O)c2ccccc2)nc2c1c(=O)oc1ccccc12	-	-	-	-	-	.
CC1=C(C(=O)OC(C)(C)C)C(c2cccc3ccccc23)NC(=O)N1 (stereo unspecified)	-	-	.	-	-	.
Nc1ncnc(Nc2ccccc2)n1	-	-	.	-	54.5	-
Nc1ncnc2nc[nH]c12	-	-	.	-	58.4!	-
COc1ccc(/C=C(\NC(=O)c2ccccc2)C(=O)NCc2ccco2)cc1OC	-	-	.	-	-	.
CCOC(=O)c1c(SCC(=O)Nc2nccs2)nc(C)c(C)c1C	-	-	.	-	-	.
O=C(COC(=O)COc1ccccc1F)NCc1ccco1	-	-	.	-	-	.
COc1ccc(C(=O)NCc2cccnc2)cc1C(=O)NCc1cccnc1	-	-	-	-	56.1	-
CC1CC(C)CN(C(=O)c2ccc(C#N)cc2)C1 (stereo unspecified)	-	-	-	-	59.6	-
COC(=O)c1cn(CC(=O)Nc2ccccc2C)c2ccccc12	-	-	.	-	-	-
COC(=O)CSc1nc(Cc2ccccc2)nc2ccccc12	-	-	-	-	-	.
Cc1ccc(C(=O)N2CC(C)CC(C)C2)cc1NC1=NC2CS(=O)(=O)CC2S1 (stereo unspecified)	-	-	.	-	-	-
CCCCN(C)C(=O)C(Cc1ccccc1)NS(=O)(=O)c1ccc2c(c1)CCC(=O)N2 (stereo unspecified)	-	-	-	-	54.3	-
O=C(Nc1ccc(Cl)c(Cl)c1)Nc1ccccc1O	-	-	-	-	-	-
C=CCNc1nc(C(F)(F)F)nc2c1nnn2Cc1ccccc1Cl	-	-	.	-	70.0	-
O=C(O)COn1c(-c2ccc(Cl)cc2)nc2ccc(Cl)cc21	-	-	-	-	-	.
SMILES	UPR CHOP act	XBP1 UPR activ	CHOP inh	B2AR ag	VLA-4 inh	VLA-4 mod pick
Cc1ccc(C(=O)N2CCC(C)CC2)cc1NC1=NC2CS(=O)(=O)CC2S1 (stereo unspecified)	-	-	.	-	66.6	-
Cc1ccc(NC(=O)CCc2c[nH]c3ccccc23)nc1	-	-	.	-	-	.
O=S(=O)(NCc1cccnc1)c1ccc(Cl)c2ccccc12	-	-	.	-	-	.
Cc1ccc(/C=N/N2CCN(Cc3ccccc3)CC2)o1	-	-	-	-	-	.
CCC(=O)c1cn(CC(=O)Nc2ccc(OC)cc2)c2ccccc12	-	-	.	-	57.2	-
Cc1ccc(-c2csc3nc(SCC(=O)Nc4ccc(Cl)c(C(=O)O)c4)[nH]c(=O)c23)cc1	-	-	.	-	-	.
CCC(=O)c1cn(CC(=O)Nc2ccccc2F)c2ccccc12	-	-	.	-	-	-
CCN(CC)CCOCCOC(=O)C1(c2ccccc2)CCCC1	-	-	-	-	57.1	-
COc1ccc(NC(=O)CCN2C(=O)c3cccc([N+](=O)[O-])c3C2=O)cc1	-	-	.	-	51.0	-
COc1ccc(-c2nc3ccccc3c(=O)n2O)cc1	-	-	.	-	-	.
Nc1nc(=S)c2[nH]cnc2[nH]1	-	-	.	-	57.1	-
